Results on 38 variants are retold here after the RNAGym collection of RNA variant scans (doi:10.1126/science.aae0568).

B1: tRNA (parent)
chain: GUUCCGUUGGCGUAAUGGUAACGCGUCUCCCUCCUAAGGAGAAGACUGCGGGUUCGAGUCCCGUACGGAACG

Fewer inactive variants are shown than the library holds.

The data set covers variants of B1. Put plainly: yeast fitness relative to wild type (ratio to wild type); higher = fitter; tRNA-Arg(CCU), competitive growth, 37 C, YPD. Summed up: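 A pool of Saccharomyces cerevisiae strains, each with a tRNA-Arg(CCU) gene variant at the native genomic locus, was competed in YPD at 37°C for 24 hours across six parallel replicates. The variants had been chemically synthesised at a 3% per-site mutation rate over 69 sites, and gene amplicons before and after competition were read by 100-nucleotide paired-end sequencing. Darwinian fitness relative to wild type rested on changes in genotype frequencies. Genotypes required ≥ 100 starting reads, and estimates < 0.5 were set to 0.5.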
For GUUCCGUUGGCGUACUGGUAACGCGUCUCCCUCCUAAGGAGAAGACUGCGGGUUUGAGUCCCGUGCGGAACG [A15C C55U A65G], the yeast fitness was at most 0.5.
Take GUUCCGUUGGCGUACUGGUAACGCGUCUCCCUCCUAAGGAGAAGACUGCGGGUUCGAGUCCCGUAUGGAACG [A15C C66U]: the yeast fitness was 0.605.
Take GUUCCGUUGGCGUACUGGUAACGCGUCUCCCUUCUAAGGAGAAGACGGUGGCUUCGAGUCCCGUACGAAACG [A15C C33U U47G C49U G52C G68A]: the yeast fitness is at most 0.5.
As for GUUCCGUUGGCGUACUGGUAACGCGUCUCGCCCUUAAGGAGAAGACUGCGGGUUCGAGUCCCGUAUGGACCG [A15C C30G U32C C34U C66U A70C], the yeast fitness was at most 0.5.
As for GUUCCGUUGGCGUACUGGUAACGCGUCUCCCUUCUAAGGAGAAGACGGUGGCUUCGAGUCCCGUACGGAACG [A15C C33U U47G C49U G52C], the figure is at most 0.5.
Regarding GUUCCGUUGGCGUACUGGUAACGCGUCUCCAUCCUAAGGAGAAGACUGCAGGUUCGAGUCCCGUACGGAACG [A15C C31A G50A], the yeast fitness is at most 0.5.
As for GUUCCGUUGGCGUACUGGUAACGCGUCUCUCUCCUAAGGAGAAGACUGCGGGUUCGAGUCCCGUACAGAACG [A15C C30U G67A], the yeast fitness was at most 0.5.
Turning to GUUCCGUUGGCGUACUAGUAACGCGUCACCCUCCUAAGGAGAAGACUGCGGGUUCGAGUCCCGUACGGAACG [A15C G17A U28A], the yeast fitness is 0.675.
As for GUUCCGUUGGCGUACUGGUAACGCGUCUCACUCCUAAGGAGCAGACUGCGGGUUCAUGUCCCGUACGGAACG [A15C C30A A42C G56A A57U], the figure is 0.578; as for GUUCCGUUGGCGUACUGGUAACGCGUCUCCUUCCUAAGGAGAAGACUCCGGGUUCGAGUCCCGUCCGGAACG [A15C C31U G48C A65C], at most 0.5; as for GUUCCGUUGGCGUACUAGUAACGCGUCUCCCUCCUAAGGAGUAGACUGCGGGUUCGAGUCCCGUACGGAACG [A15C G17A A42U], at most 0.5.
For GUUCCGUUGGCGUACUGGUAACGCGUCUCCUUCCUAAAGAGAAGACUGCGGGUUCCAGUCCCGUACGGAUCG [A15C C31U G38A G56C A70U], the yeast fitness is 0.581.
The value for GUUCCGUUGGCGUACUGGUAACGCGUCUCACUCCUAAGGAGAAGACUGCGGGUUCGGGUCCCGUACGGAACG [A15C C30A A57G] was at most 0.5; that for GUUCCGUUGGCGUACUAGUAACGCGUCUAUCUCCUAAGGAGAAGACUGCGGGUUCGAGUCCGGAACGGAACG [A15C G17A C29A C30U C62G U64A] was at most 0.5.
GUUCCGUUGGCGUACUCGUAACGCGUCUCCCUCCUCACGAGAAGACUACGGGUUCGAGUCCCGUACGGAACG [A15C G17C A36C G38C G48A]: the yeast fitness was at most 0.5.
As for GUUCCGUUGGCGUACUGGUAACGCGUCUACCUCCUAAGGAGAAGACUGCGGGUUCGAGUCCCGUAUGGAACG [A15C C29A C66U], the yeast fitness was at most 0.5.
As for GUUCCGUUGGCGUACUGGUAACGCGUCUCCCUCCUAAGGAGAAGACUGGGGGUUCGAGUCCCGUACGGAACG [A15C C49G], the figure is 0.652.
As for GUUCCGUUGGCGUACUGGUAACGCGUCUCCCUCCUAAGGAGAAGACUGUGGGUUCGAGUCCCGUACGGAACG [A15C C49U], the figure is 0.896.
Consider GUUCCGUUGGCGUACUGGUAACGCGUCUCCCUCCUAAGGAGAAGACUGCGGGUUUGAGUCCCGUACGGAACG [A15C C55U], for which the yeast fitness was 0.625.
The value for GUUCCGUUGGCGUACUGGUAACGCGUCUCCCUCCUAAGGAGAAGACUGCGGGUUGGAGUCCCGUACGGAACG [A15C C55G] was 0.593.
On to GUUCCGUUGGCGUACUGGUAACGCGUCUCCGUCCUAAGGAGAAGACUGCGGGUUAGAGUCCCGUAUGGAACG [A15C C31G C55A C66U], for which the yeast fitness was at most 0.5.
As for GUUCCGUUGGCGUACUGGUAACGCGUCUUCCUCCUAAGGAGAAGACUGCGGGUUCGAGUCCCGUACGGCACG [A15C C29U A69C], the figure is at most 0.5; as for GUUCCGUUGGCGUACUGGUAACGCGUCUCCCUGCUAAGGAGCAGCCUGCGGGUUCGAGUCCCGUACGGAACG [A15C C33G A42C A45C], at most 0.5.
GUUCCGUUGGCGUACUCGUAACGCGUCUCCAUCCUAAGGAGAACACUGCGGGUUCGAGUCCCGUACGGAGCG [A15C G17C C31A G44C A70G]: the yeast fitness is at most 0.5.
Take GUUCCGUUGGCGUACUGGUAACGCGUCUCCGUCCUAAGGAGAAGACUGCGGGUUCGAAACCCGUUCGGAACG [A15C C31G G58A U59A A65U]: the yeast fitness is at most 0.5.
As to GUUCCGUUGGCGUACUGGUAACGCGUCUCCCUCCUAAGGAGAAGAUUGCAGGUUCGAGUCCCGUACGGAACG [A15C C46U G50A], the yeast fitness was found to be 0.711.
In the case of GUUCCGUUGGCGUACUGGUAACGCGUCUCCCUUCUAAGGAGAAGACUGUGGGUUCGAGUCCCGUACGGAACG [A15C C33U C49U], the yeast fitness is at most 0.5.
As for GUUCCGUUGGCGUACUGGUAACCCGUCUCCUUCCUAAGGAGAAGACUGCGGGUUCGCGUCCCGUAUGGAACG [A15C G23C C31U A57C C66U], the yeast fitness was at most 0.5.
Consider GUUCCGUUGGCGUACUGGUAACGCGUCUCCCUCCUAAGGAGAAGACUGCGGGUUCGAGUCUCGUACGGUACG [A15C C61U A69U], for which the yeast fitness was found to be 0.571.
Regarding GUUCCGUUGGCGUACUGGUAACCCGUCUCCCUCCUAAGCAGAAGACUGCGGGUUCGAGUCCCAUACGGCACG [A15C G23C G39C G63A A69C], the yeast fitness is at most 0.5.
Turning to GUUCCGUUGGCGUACUAGUAACGCGUCUCCCUCCUAACGAGAAGACUGCGGGUUCGAGUCCCGUACGGAACG [A15C G17A G38C], the yeast fitness was at most 0.5.
With GUUCCGUUGGCGUACUGGUAACGCGUCUCCCUCCUAAGGAGAAGACUGUGGGUCGGAGUCCCGCACGGAACG [A15C C49U U54C C55G U64C], the yeast fitness was at most 0.5.
As for GUUCCGUUGGCGUACUAGUAACGCGUCUCCCUCCUAAGGAGAAGACUGCGGGUUCGGGUCCCGUGCGGAACG [A15C G17A A57G A65G], the figure is at most 0.5; as for GUUCCGUUGGCGUACUAAUAACGCGUCUCCCUCCUCAGGAGAAGACUGCGGGUUUGAGUCCCGUAAGGAACG [A15C G17A G18A A36C C55U C66A], 0.529.
As for GUUCCGUUGGCGUACUCGUAACGCGUCUCCAUCCUAAGGAGAACACUGCGGGUUCGAGUCCCGUACGGAACG [A15C G17C C31A G44C], the figure is at most 0.5; as for GUUCCGUUGGCGUACUGGUAACGCGUCUCCCUCGGUAGGAGAAGACUGCGGGUUCGAGACCCGUACGGAACG [A15C C34G U35G A36U U59A], at most 0.5; as for GUUCCGUUGGCGUACUGAUAACGCGUCUCCCUCCUAAGGAGAAGACUGCGGGUUCGAGUCCCGUACGGAACG [A15C G18A], 0.74.
On to GUUCCGUUGGCGUACUGGUAACGCGUCUCCUUCCUAAGGAGAAGACUGCGGGUUCGAGUCCCGUACGCAACG [A15C C31U G68C], for which the yeast fitness is at most 0.5.
